Test results: ChEMBL document CHEMBL3808332, “Identification of novel aminopiperidine derivatives for antibacterial activity against Gram-positive bacteria” (Bioorg Med Chem Lett, 2016)
Values after ≈ are worked out from the molar mass of the structure shown.

Tests used:
[1] = Plasma clearance in iv/po dosed mouse by LC-MS/MS analysis; format: ADME, organism-based
Outline: (§1)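 Mice, n = 3–5 per group, given the compound intravenously and orally. Plasma pharmacokinetic parameters were derived: total plasma clearance, steady-state volume of distribution, apparent terminal elimination half-life, Tmax after oral dosing, and absolute oral bioavailability (%F).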

[2] = Tmax in iv/po dosed mouse plasma by LC-MS/MS analysis; format: ADME, organism-based; outline: as §1
[3] = Apparent terminal half life in iv/po dosed mouse plasma by LC-MS/MS analysis; format: ADME, organism-based; conditions: read-out: betat1/2(app) (converted); outline: as §1
[4] = Volume of distribution at steady state in iv/po dosed mouse plasma by LC-MS/MS analysis; format: ADME, organism-based; conditions: read-out: Vdss; outline: as §1
[5] = Apparent oral bioavailability in mouse plasma by LC-MS/MS analysis; format: ADME, organism-based; outline: as §1
Enterococcus faecium = experiment: Antibacterial activity against vancomycin-resistant Enterococcus faecium after 24 hrs by microdilution method; format: functional
Streptococcus pneumoniae = experiment: Antibacterial activity against Penicillin-resistant Streptococcus pneumoniae after 24 hrs by microdilution method; format: functional
Staphylococcus aureus = experiment: Antibacterial activity against methicillin-resistant Staphylococcus aureus after 24 hrs by microdilution method; format: functional
Enterococcus faecalis = experiment: Antibacterial activity against vancomycin-resistant Enterococcus faecalis after 24 hrs by microdilution method; format: functional
Escherichia coli = experiment: Antibacterial activity against Escherichia coli after 24 hrs by microdilution method; format: functional
Pseudomonas aeruginosa = experiment: Antibacterial activity against Pseudomonas aeruginosa after 24 hrs by microdilution method; format: functional

Row | Structure (SMILES) | clearance [1] [mL/min/kg] | Tmax [2] [min] | half-life [3] [min] | Vd [4] [L/kg] | bioavailability [5] [%] | MIC (Enterococcus faecium) [µg/mL] | MIC (Streptococcus pneumoniae) [µg/mL] | MIC (Staphylococcus aureus) [µg/mL] | MIC (Enterococcus faecalis) [µg/mL] | MIC (Escherichia coli) [µg/mL] | MIC (Pseudomonas aeruginosa) [µg/mL]
1 | CC(C)(C)[C@H](NC(=O)[C@H](CC1CCCC1)CN(O)C=O)C(=O)N1CCC(NC(=O)c2ccc(C#N)cc2)CC1 | 44 | 40.2 | 55.2 | 2.54 | 55.5 |  |  |  |  |  | 
2 | CC(C)(C)[C@H](NC(=O)[C@H](CC1CCCC1)CN(O)C=O)C(=O)N1CCC(NCc2ccc(F)cc2)CC1 |  |  |  |  |  | 0.4 (≈ 0.771 µM) | 0.4 (≈ 0.771 µM) | 6.3 (≈ 12.1 µM) | 3.1 (≈ 5.98 µM) |  | 
3 | CC(C)(C)[C@H](NC(=O)[C@H](CC1CCCC1)CN(O)C=O)C(=O)N1CCC(NCc2ccc[nH]2)CC1 |  |  |  |  |  | > 50 | 6.3 (≈ 12.9 µM) | > 50 | > 50 | > 50 | > 50
4 | CC(C)(C)[C@H](NC(=O)[C@H](CC1CCCC1)CN(O)C=O)C(=O)N1CCC(NCc2nc3ccccc3[nH]2)CC1 |  |  |  |  |  | 12.5 (≈ 23.1 µM) | 1.6 (≈ 2.96 µM) | 6.3 (≈ 11.7 µM) | 6.3 (≈ 11.7 µM) | > 50 | > 50
5 | CC(C)(C)[C@H](NC(=O)[C@H](CC1CCCC1)CN(O)C=O)C(=O)N1CCC(NCc2ccc3[nH]ccc3c2)CC1 |  |  |  |  |  | 6.3 (≈ 11.7 µM) | 0.8 (≈ 1.48 µM) | 6.3 (≈ 11.7 µM) | 3.1 (≈ 5.74 µM) | > 50 | > 50
6 | CC(C)(C)[C@H](NC(=O)[C@H](CC1CCCC1)CN(O)C=O)C(=O)N1CCC(NCc2ccccc2)CC1 |  |  |  |  |  | 0.8 (≈ 1.6 µM) | 0.8 (≈ 1.6 µM) | 3.1 (≈ 6.19 µM) | 1.6 (≈ 3.2 µM) | > 50 | > 50
7 | CC(C)(C)[C@H](NC(=O)[C@H](CC1CCCC1)CN(O)C=O)C(=O)N1CCC(Nc2ccc3c(c2)OCO3)CC1 |  |  |  |  |  | 1.6 (≈ 3.02 µM) | 0.4 (≈ 0.754 µM) | 6.3 (≈ 11.9 µM) | 3.1 (≈ 5.84 µM) | > 50 | > 50
8 | CC(C)(C)[C@H](NC(=O)[C@H](CC1CCCC1)CN(O)C=O)C(=O)N1CCC(Nc2ccc3cn[nH]c3c2)CC1 |  |  |  |  |  | 1.6 (≈ 3.04 µM) | 0.4 (≈ 0.759 µM) | 12.5 (≈ 23.7 µM) | 6.3 (≈ 12 µM) | > 50 | > 50
9 | CC(C)(C)[C@H](NC(=O)[C@H](CC1CCCC1)CN(O)C=O)C(=O)N1CCC(Nc2ccccc2)CC1 |  |  |  |  |  | 0.8 (≈ 1.64 µM) | 0.8 (≈ 1.64 µM) | 6.3 (≈ 12.9 µM) | 3.1 (≈ 6.37 µM) | > 50 | > 50
10 | COC(=O)c1ccc(CNC2CCN(C(=O)[C@@H](NC(=O)[C@H](CC3CCCC3)CN(O)C=O)C(C)(C)C)CC2)cc1 |  |  |  |  |  | 3.1 (≈ 5.55 µM) | 0.8 (≈ 1.43 µM) | 12.5 (≈ 22.4 µM) | 6.3 (≈ 11.3 µM) |  | 
11 | CC(C)(C)[C@H](NC(=O)[C@H](CC1CCCC1)CN(O)C=O)C(=O)N1CCC(NCc2ccc3c(c2)OCO3)CC1 |  |  |  |  |  | 0.8 (≈ 1.47 µM) | 1.6 (≈ 2.94 µM) | 6.3 (≈ 11.6 µM) | 3.1 (≈ 5.69 µM) | > 50 | > 50
12 | CC(C)(C)[C@H](NC(=O)[C@H](CC1CCCC1)CN(O)C=O)C(=O)N1CCC(NCc2ccco2)CC1 |  |  |  |  |  | 50 (≈ 102 µM) | 1.6 (≈ 3.26 µM) | 50 (≈ 102 µM) | 25 (≈ 51 µM) | > 50 | > 50
